What is called MFC is the lowest tested concentration that kills the fungus rather than only halting it. A word on the MIC50: it is an inhibitory concentration at the 50% level, which refers to growth in some studies and to a panel of isolates in others.

Data set [1] deals with Candida tropicalis. Briefly: Fungicidal activity against Candida tropicalis after 48 hrs by agar plate dilution method. The format is functional. Put shortly:
(§1)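 MFC: after the microdilution MIC, material from each clear well was plated onto RPMI-1640 agar buffered with MOPS. Plates incubated at 30 °C and read after 48 h. MFC is the lowest concentration giving total inhibition of visible growth.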

The subject of data set [2] is Cryptococcus neoformans. In words: Antifungal activity against Cryptococcus neoformans ATCC 32264 assessed as growth inhibition at 250 ug/mL after 48 hrs by microplate reader analysis. The class given is functional. Particulars: ATCC 32264, 48 h, read-out: GI. Summed up: (§2)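 Microplate growth-inhibition assay in RPMI-1640, compound at final 250–0.98 µg/mL (DMSO ≤1%). Inoculum 1–5 × 10³ CFU/mL. Sterility and DMSO growth controls included. Percent inhibition is computed from blank-corrected OD relative to the growth control, tested in duplicate.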

In data set [3] the test system is Nannizzia gypsea. In words: Antifungal activity against Microsporum gypseum CCC 115 by NCCLS broth microdilution method. Particulars: read-out: MIC100. The class given is functional. Summed up: (§3)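 MIC by broth microdilution per NCCLS M27-A3/M38-A2 in RPMI-1640 buffered to pH 7.0 with MOPS. Twofold dilutions from 250–0.98 µg/mL, final DMSO ≤1%. Inoculum 1–5 × 10³ CFU/mL. Incubated in a moist dark chamber, 30 °C for Aspergillus and 28–30 °C for dermatophytes. Read visually when control growth allowed. Endpoint is the lowest concentration giving total inhibition of visible growth (MIC100).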
A general note: Dilution methods test growth across graded concentrations, often in twofold steps.

Data set [4] has as its system Cryptococcus neoformans. In words: Antifungal activity against Cryptococcus neoformans ATCC 32264 assessed as growth inhibition at 62.5 ug/mL after 48 hrs by microplate reader analysis. The format is functional. The following applies: ATCC 32264, 48 h, read-out: GI. Summed up:
as §2

Data set [5] deals with Cryptococcus neoformans. Briefly: Antifungal activity against Cryptococcus neoformans ATCC 32264 assessed as growth inhibition at 15.6 ug/mL after 48 hrs by microplate reader analysis. The class given is functional. Particulars: ATCC 32264, 48 h, read-out: GI. Summed up:
as §2

In data set [6] the test system is Candida albicans. In words: Antifungal activity against Candida albicans ATCC 10231 after 24 hrs by microplate reader analysis. The class given is functional. The following applies: ATCC 10231, 24 h. Summed up: (§4)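 96-well RPMI-1640 wells with compound at final 250–0.98 µg/mL (DMSO ≤1%). Inoculum 100 µL, 1–5 × 10³ CFU/mL, 200 µL final. Each well includes growth (DMSO, no compound) and sterility controls. % inhibition = 100 − (CTW−SCW)/(GCW−SCW) × 100, run in duplicate.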

A short description of data set [7]: Acute toxicity in bony fish assessed as mortality at 5 ug/mL after 96 hrs. The following applies: actinopterygii, 96 h. Put shortly:
(§5)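 Guppy (Poecilia reticulata) acute static exposure: 10 fish per concentration in 2 L wide-mouthed jars holding the test solution. Compounds were added from […] to give the final concentrations. Dead fish were counted and removed every 24 h, with general condition noted; percentage mortality was scored at 96 h. Two experiments, each in triplicate.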

The test system of data set [8] is Candida albicans. Briefly: Antifungal activity against Candida albicans ATCC 10231 assessed as growth inhibition at 31.25 ug/mL after 24 hrs by microplate reader analysis. The class given is functional. Particulars: ATCC 10231, 24 h, read-out: GI. Summed up: as §4
Data set [9] relates to Candida albicans. Briefly: Fungicidal activity against Candida albicans ATCC 10231 after 48 hrs by agar plate dilution method. Particulars: ATCC 10231, 48 h. The format is functional. Summed up:
as §1

Data set [10] has as its system Candida albicans. In words: Antifungal activity against Candida albicans ATCC 10231 after 48 hrs by NCCLS broth microdilution method. The class given is functional. The following applies: ATCC 10231, 48 h, read-out: MIC100. Put shortly:
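Yeast MIC by NCCLS M27-A3 broth microdilution in RPMI-1640 buffered to pH 7.0 with MOPS. Twofold dilutions of 250–0.98 µg/mL, final DMSO ≤1%. Inoculum 1–5 × 10³ CFU/mL. Incubated at 30 °C in a moist dark chamber. Read visually at 48 h. MIC100 is the lowest concentration with no visible growth versus drug-free control.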

Another data set concerns Aspergillus flavus. In words: Antifungal activity against Aspergillus flavus ATCC 9170 at 0.98 to 250 ug/mL by NCCLS broth microdilution method. The format is functional, organism-based. Put shortly:
as §3

The subject of the next data set is Trichophyton rubrum. Briefly: Fungicidal activity against Trichophyton rubrum CCC 110 after 48 hrs by agar plate dilution method. The format is functional. Particulars: CCC 110, 48 h. Summed up: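 Samples from each clear well of the MIC broth microdilution tray were plated onto RPMI-1640 agar buffered with MOPS. That tray had compounds twofold diluted in RPMI (pH 7.0, MOPS) from 250–0.98 µg/mL with inoculum of 1–5 × 10³ CFU/mL, incubated at 28–30 °C for dermatophytes. Plates were incubated at 30 °C and read at 48 h. MFC was taken as the lowest concentration giving total inhibition of visible growth.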

Data set [11] can be described thus: Acute toxicity in bony fish assessed as mortality at 0.4 ug/mL after 96 hrs. The following applies: actinopterygii; read-out: Activity. Put shortly:
as §5

Data set [12] deals with Candida albicans. In words: Antifungal activity against Candida albicans ATCC 10231 assessed as growth inhibition at 7.8 ug/mL after 24 hrs by microplate reader analysis. The class given is functional. Particulars: ATCC 10231, 24 h, read-out: GI. Summed up: as §4
For data set [13], the system named is Trichophyton mentagrophytes. In words: Fungicidal activity against Trichophyton mentagrophytes ATCC 9972 after 48 hrs by agar plate dilution method. The class given is functional. Particulars: ATCC 9972, 48 h. Summed up:
as §1

The test system of data set [14] is Candida tropicalis. In words: Antifungal activity against Candida tropicalis assessed as growth inhibition at 125 ug/mL by microplate reader analysis. The format is functional. The following applies: read-out: GI.
Data set [15] has as its system Candida tropicalis. Briefly: Antifungal activity against Candida tropicalis assessed as growth inhibition at 250 ug/mL by microplate reader analysis. Particulars: read-out: GI. The format is functional.
For data set [16], the system named is Candida albicans. Briefly: Antifungal activity against Candida albicans ATCC 10231 assessed as growth inhibition at 3.9 ug/mL after 24 hrs by microplate reader analysis. Particulars: ATCC 10231, 24 h, read-out: GI. The format is functional. Summed up:
as §4

Data set [17] relates to Candida albicans. Briefly: Antifungal activity against Candida albicans ATCC 10231 assessed as growth inhibition at 125 ug/mL after 24 hrs by microplate reader analysis. The class given is functional. The following applies: ATCC 10231, 24 h, read-out: GI. Put shortly: as §4
For data set [18], the system named is Nannizzia gypsea. In words: Fungicidal activity against Microsporum gypseum CCC 115 after 48 hrs by agar plate dilution method. The format is functional. The following applies: CCC 115, 48 h. Summed up:
as §1

The next data set deals with Aspergillus niger. Briefly: Antifungal activity against Aspergillus niger ATCC 9029 at 0.98 to 250 ug/mL by NCCLS broth microdilution method. The format is functional, organism-based. Put shortly: as §3
In data set [19] the test system is Candida tropicalis. Briefly: Antifungal activity against Candida tropicalis assessed as growth inhibition at 7.8 ug/mL by microplate reader analysis. Particulars: read-out: GI. The format is functional.

Values after ≈ are worked out from the molar mass of the structure shown. Active and inactive are the calls of the source. The calls are words filed in the database; no cut-off is given here.

With `COc1nc(N)c(N=O)c(OCc2ccccc2)n1`, the minimum fungicidal concentration (MFC) in the data set with Candida tropicalis [1] turned out to be 62.5 µg/mL (≈ 240 µM); with Candida albicans [9], 62.5 µg/mL (≈ 240 µM); in the data set with Trichophyton rubrum it was 125 µg/mL (≈ 480 µM); in [13], 125 µg/mL (≈ 480 µM); in the data set on Nannizzia gypsea [18], 62.5 µg/mL (≈ 240 µM). The inhibition of growth at 250 µg/mL in the data set with Cryptococcus neoformans [2] and with Candida tropicalis [15] was 100% throughout. The figures for the MIC in the data set with Nannizzia gypsea [3] and with Candida albicans [10] were 62.5 µg/mL (≈ 240 µM) and 31.2 µg/mL (≈ 120 µM), respectively. The inhibition of growth at 62.5 µg/mL in the data set with Cryptococcus neoformans [4] amounted to 100%. The inhibition of growth at 15.6 µg/mL in the data set on Cryptococcus neoformans [5] was found to be 80.2%. For the same compound, the MIC50 with Candida albicans [6] was determined as 7.8 µg/mL (≈ 30 µM). For the same compound, the Activity result in [7] is “Non-toxic”. Also, the inhibition of growth at 31.25 µg/mL in the data set on Candida albicans [8] was 100%. Further, the result in the data set on Aspergillus flavus and with Aspergillus niger was inactive. Moreover, the mortality at 96 h, 0.4 ug/mL in data set [11] was found to be 0%. The results for the inhibition of growth at 7.8 µg/mL with Candida albicans [12] and in the data set with Candida tropicalis [19] were 56.9% and 56.7%, respectively. Further, the inhibition of growth at 125 µg/mL with Candida tropicalis [14] and in the data set with Candida albicans [17] was 100% throughout. The inhibition of growth at 3.9 µg/mL in the data set with Candida albicans [16] is 47.2%.

(Values after ChEMBL document CHEMBL2146464, “Structure-activity relationship study of nitrosopyrimidines acting as antifungal agents” (Bioorg Med Chem, 2012).)
